From ChEMBL document CHEMBL1154716, “Synthesis of some new S-triazine based chalcones and their derivatives as potent antimicrobial agents” (2010)
In brackets after ≈: the same amount, converted by molar mass. Activity calls are given as the source filed them. No cut-off for these calls is given here.

Legend:
Bacillus cereus [1] = assay: Antimicrobial activity against Bacillus cereus after 24 hrs by microdilution technique; assay type: functional
Summary of the method: (§1)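 Broth microdilution in LB medium. Inoculum is 1.0 × 10^4 cfu per well, from a saline-adjusted suspension of 1.0 × 10^5 cfu/ml. Compounds are dissolved in DMSO. Incubated 24 h at 28 C. MIC is the lowest concentration with no visible growth under a binocular microscope. MBC is read by subculture into fresh broth for 72 h, with no growth taken as 99.5% kill. OD is read at 655 nm.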

Escherichia coli [2] = assay: Antimicrobial activity against Escherichia coli at 1 umol/spot after 18 hrs by TLC-bioautographic method; assay type: functional
Summary of the method: (§2)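 TLC bioautography. Samples are spotted on silica gel TLC plates, then sprayed with bacteria (1.0 × 10^5 cfu/ml) in tryptic soy broth. Plates are incubated 18 h at 37 C and sprayed with 3% aqueous p-iodonitrotetrazolium violet. After a further 3 h, growth is stopped with 70% EtOH. White zones on a pink background are scored as inhibition-zone diameter with standard errors.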

Bacillus cereus [3] = assay: Antimicrobial activity against Bacillus cereus at 1 umol/spot after 18 hrs by TLC-bioautographic method; assay type: functional; summary of the method: as §2
Staphylococcus aureus [4] = assay: Antimicrobial activity against Staphylococcus aureus at 1 umol/spot after 18 hrs by TLC-bioautographic method; assay type: functional; summary of the method: as §2
Micrococcus flavus [5] = assay: Antimicrobial activity against Micrococcus flavus at 1 umol/spot after 18 hrs by TLC-bioautographic method; assay type: functional; summary of the method: as §2
Escherichia coli [6] = assay: Antimicrobial activity against Escherichia coli at 10 ug/disk after 24 hrs by disk diffusion assay; assay type: functional
Summary of the method: (§3)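 Disc diffusion on 4 mm filter discs. Bacteria are grown overnight in LB at 28 C, then adjusted in saline to 1.0 × 10^5 cfu/ml. The suspension is mixed into top agar over peptone agar plates. Plates are incubated 24 h at 28 C, and growth-inhibition zone diameter is measured. Streptomycin and ampicillin controls are applied from a 1 mg/ml stock. Tests are done in duplicate.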

Escherichia coli [7] = assay: Antimicrobial activity against Escherichia coli at 1 umol/disk after 24 hrs by disk diffusion assay; assay type: functional; summary of the method: as §3
Listeria monocytogenes [8] = assay: Antimicrobial activity against Listeria monocytogenes at 10 ug/disk after 24 hrs by disk diffusion assay; assay type: functional; summary of the method: as §3
Pseudomonas aeruginosa [9] = assay: Antimicrobial activity against Pseudomonas aeruginosa at 1 umol/disk after 24 hrs by disk diffusion assay; assay type: functional; summary of the method: as §3
Pseudomonas aeruginosa [10] = assay: Antimicrobial activity against Pseudomonas aeruginosa at 10 ug/disk after 24 hrs by disk diffusion assay; assay type: functional; summary of the method: as §3
Salmonella typhimurium [11] = assay: Antimicrobial activity against Salmonella Typhimurium at 1 umol/spot after 18 hrs by TLC-bioautographic method; assay type: functional; summary of the method: as §2
Pseudomonas aeruginosa [12] = assay: Antimicrobial activity against Pseudomonas aeruginosa at 1 umol/spot after 18 hrs by TLC-bioautographic method; assay type: functional; summary of the method: as §2
Listeria monocytogenes [13] = assay: Antimicrobial activity against Listeria monocytogenes after 24 hrs by microdilution technique; assay type: functional; summary of the method: as §1
Staphylococcus aureus [14] = assay: Antimicrobial activity against Staphylococcus aureus after 24 hrs by microdilution technique; assay type: functional; summary of the method: as §1
Enterobacter cloacae [15] = assay: Antimicrobial activity against Enterobacter cloacae at 1 umol/spot after 18 hrs by TLC-bioautographic method; assay type: functional; summary of the method: as §2
Enterobacter cloacae [16] = assay: Antimicrobial activity against Enterobacter cloacae at 1 umol/disk after 24 hrs by disk diffusion assay; assay type: functional; summary of the method: as §3
Staphylococcus aureus [17] = assay: Antimicrobial activity against Staphylococcus aureus at 1 umol/disk after 24 hrs by disk diffusion assay; assay type: functional; summary of the method: as §3
Salmonella typhimurium [18] = assay: Antimicrobial activity against Salmonella Typhimurium after 24 hrs by microdilution technique; assay type: functional, Salmonella enterica subsp. enterica serovar Typhimurium; summary of the method: as §1
Bacillus cereus [19] = assay: Antimicrobial activity against Bacillus cereus at 1 umol/disk after 24 hrs by disk diffusion assay; assay type: functional; summary of the method: as §3
Salmonella typhimurium [20] = assay: Antimicrobial activity against Salmonella Typhimurium at 1 umol/disk after 24 hrs by disk diffusion assay; assay type: functional, organism-based; settings: Salmonella enterica subsp. enterica serovar Typhimurium; summary of the method: as §3
Bacillus cereus [21] = assay: Antimicrobial activity against Bacillus cereus at 10 ug/disk after 24 hrs by disk diffusion assay; assay type: functional; summary of the method: as §3
Enterobacter cloacae [22] = assay: Antimicrobial activity against Enterobacter cloacae after 24 hrs by microdilution technique; assay type: functional; summary of the method: as §1
Enterobacter cloacae [23] = assay: Antimicrobial activity against Enterobacter cloacae at 10 ug/disk after 24 hrs by disk diffusion assay; assay type: functional; summary of the method: as §3
Escherichia coli [24] = assay: Antimicrobial activity against Escherichia coli after 24 hrs by microdilution technique; assay type: functional; summary of the method: as §1
Micrococcus flavus [25] = assay: Antimicrobial activity against Micrococcus flavus at 1 umol/disk after 24 hrs by disk diffusion assay; assay type: functional; summary of the method: as §3
Listeria monocytogenes [26] = assay: Antimicrobial activity against Listeria monocytogenes at 1 umol/disk after 24 hrs by disk diffusion assay; assay type: functional; summary of the method: as §3
Micrococcus flavus [27] = assay: Antimicrobial activity against Micrococcus flavus after 24 hrs by microdilution technique; assay type: functional; summary of the method: as §1
Pseudomonas aeruginosa [28] = assay: Antimicrobial activity against Pseudomonas aeruginosa after 24 hrs by microdilution technique; assay type: functional; summary of the method: as §1
Micrococcus flavus [29] = assay: Antimicrobial activity against Micrococcus flavus at 10 ug/disk after 24 hrs by disk diffusion assay; assay type: functional; settings: read-out: IZ; summary of the method: as §3
Listeria monocytogenes [30] = assay: Antimicrobial activity against Listeria monocytogenes at 1 umol/spot after 18 hrs by TLC-bioautographic method; assay type: functional; summary of the method: as §2
Salmonella typhimurium [31] = assay: Antimicrobial activity against Salmonella Typhimurium at 10 ug/disk after 24 hrs by disk diffusion assay; assay type: functional, organism-based; settings: Salmonella enterica subsp. enterica serovar Typhimurium; summary of the method: as §3
Staphylococcus aureus [32] = assay: Antimicrobial activity against Staphylococcus aureus at 10 ug/disk after 24 hrs by disk diffusion assay; assay type: functional; summary of the method: as §3
[33] = Salmonella enterica subsp. enterica serovar Typhimurium

| SMILES | MBC (Bacillus cereus [1]) [µM] | MIC (Bacillus cereus [1]) [µM] | inhibition zone (IZ) (Escherichia coli [2]) | inhibition zone (IZ) (Bacillus cereus [3]) | inhibition zone (IZ) (Staphylococcus aureus [4]) [millimeter] | inhibition zone (IZ) (Micrococcus flavus [5]) | inhibition zone (IZ) (Escherichia coli [6]) | inhibition zone (IZ) (Escherichia coli [7]) | inhibition zone (IZ) (Listeria monocytogenes [8]) | inhibition zone (IZ) (Pseudomonas aeruginosa [9]) | inhibition zone (IZ) (Pseudomonas aeruginosa [10]) | inhibition zone (IZ) (Pseudomonas aeruginosa [12]) | MBC (Listeria monocytogenes [13]) | MIC (Listeria monocytogenes [13]) [µM] | MBC (Staphylococcus aureus [14]) [µM] | MIC (Staphylococcus aureus [14]) [µM] | inhibition zone (IZ) (Enterobacter cloacae [15]) | inhibition zone (IZ) (Enterobacter cloacae [16]) | inhibition zone (IZ) (Staphylococcus aureus [17]) | MIC (Salmonella typhimurium [18]; Salmonella enterica) [µM] | further results |
| --- | --- | --- | --- | --- | --- | --- | --- | --- | --- | --- | --- | --- | --- | --- | --- | --- | --- | --- | --- | --- | --- |
| COc1ccccc1-c1cc(-c2ccc(Nc3nc(Nc4ccccc4)nc(Nc4ccccc4)n3)cc2)nc(N)n1 | 181 (≈ 100 µg/mL) | 90.5 (≈ 50.1 µg/mL) | inactive | inactive | 0.03 | 0.06 millimeter | inactive | inactive | inactive | inactive | inactive | inactive | 724 µM (≈ 401 µg/mL) | 724 (≈ 401 µg/mL) | 181 (≈ 100 µg/mL) | 90.5 (≈ 50.1 µg/mL) | inactive | inactive | inactive | 181 (≈ 100 µg/mL) | inhibition zone (IZ) (Salmonella typhimurium [11]; [33]): inactive; MBC (Salmonella typhimurium [18]; Salmonella enterica): 362 µM (≈ 200 µg/mL); inhibition zone (IZ) (Bacillus cereus [19]): inactive; inhibition zone (IZ) (Salmonella typhimurium [20]): inactive; inhibition zone (IZ) (Bacillus cereus [21]): inactive; MBC (Enterobacter cloacae [22]): 362 µM (≈ 200 µg/mL); MIC (Enterobacter cloacae [22]): 181 µM (≈ 100 µg/mL); inhibition zone (IZ) (Enterobacter cloacae [23]): inactive; MBC (Escherichia coli [24]): 362 µM (≈ 200 µg/mL); MIC (Escherichia coli [24]): 181 µM (≈ 100 µg/mL); inhibition zone (IZ) (Micrococcus flavus [25]): 0.03 millimeter; inhibition zone (IZ) (Listeria monocytogenes [26]): inactive; MBC (Micrococcus flavus [27]): 181 µM (≈ 100 µg/mL); MIC (Micrococcus flavus [27]): 90.5 µM (≈ 50.1 µg/mL); MBC (Pseudomonas aeruginosa [28]): 362 µM (≈ 200 µg/mL); MIC (Pseudomonas aeruginosa [28]): 181 µM (≈ 100 µg/mL); zone of inhibition at 10 µg/disc (Micrococcus flavus [29]): 6 mm; inhibition zone (IZ) (Listeria monocytogenes [30]): 0.09 millimeter; inhibition zone (IZ) (Salmonella typhimurium [31]): inactive; inhibition zone (IZ) (Staphylococcus aureus [32]): inactive |
| CC(=O)N1N=C(c2ccc(Nc3nc(Nc4ccccc4)nc(Nc4ccccc4)n3)cc2)CC1c1ccco1 (stereo not given) | 756 (≈ 401 µg/mL) | 378 (≈ 201 µg/mL) | inactive | inactive | 0.07 | inactive | inactive | inactive | inactive | inactive | inactive | inactive | inactive | 756 (≈ 401 µg/mL) | 756 (≈ 401 µg/mL) | 756 (≈ 401 µg/mL) | 0.09 millimeter | inactive | inactive | 756 (≈ 401 µg/mL) | inhibition zone (IZ) (Salmonella typhimurium [11]): 0.09 millimeter; MBC (Salmonella typhimurium [18]; [33]): inactive; inhibition zone (IZ) (Bacillus cereus [19]): inactive; inhibition zone (IZ) (Salmonella typhimurium [20]): inactive; inhibition zone (IZ) (Bacillus cereus [21]): inactive; MBC (Enterobacter cloacae [22]): inactive; MIC (Enterobacter cloacae [22]): 756 µM (≈ 401 µg/mL); inhibition zone (IZ) (Enterobacter cloacae [23]): inactive; MBC (Escherichia coli [24]): 756 µM (≈ 401 µg/mL); MIC (Escherichia coli [24]): 378 µM (≈ 201 µg/mL); inhibition zone (IZ) (Micrococcus flavus [25]): 0.05 millimeter; inhibition zone (IZ) (Listeria monocytogenes [26]): inactive; MBC (Micrococcus flavus [27]): 756 µM (≈ 401 µg/mL); MIC (Micrococcus flavus [27]): 378 µM (≈ 201 µg/mL); MBC (Pseudomonas aeruginosa [28]): 756 µM (≈ 401 µg/mL); MIC (Pseudomonas aeruginosa [28]): 756 µM (≈ 401 µg/mL); zone of inhibition at 10 µg/disc (Micrococcus flavus [29]): 10 mm; inhibition zone (IZ) (Listeria monocytogenes [30]): 0.08 millimeter; inhibition zone (IZ) (Salmonella typhimurium [31]): inactive; inhibition zone (IZ) (Staphylococcus aureus [32]): inactive |
